From PubChem BioAssay
This is a sample that favours compounds with a hit; in the whole collection about 4.2% have one here.
KCNQ1 block = human KCNQ1 channel inhibition. P51787. CHO-K1 KCNQ1, FluxOR thallium flux fluorescence; stronger effect = higher value. B-score at 10 µM. 310,000 tested, 1.3% active;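 active means compounds whose thallium flux B-score, printed positive for inhibition, exceeds three library SD while starting fluorescence stays within three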;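 further: channel opened by potassium depolarization with thallium stimulus after 20 min compound exposure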
KCNQ1 pot = potentiators or activators of human KCNQ1 potassium channel; P51787; CHO-K1 KCNQ1, thallium flux FluxOR fluorescence; stronger effect = higher value; B-score at 10 µM; 310,000 tested, 0.35% active; AID 2648;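 active means fluorescence ratio B-score, a plate-corrected score, at least three library SD, with initial intensity B-score within 5 SD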
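assay system = CHO-K1 cells stably expressing KCNQ1 | medium = assay buffer, equal DMSO in all wells | timing = 37 °C overnight plating, 90-min dark dye load, 20-min compound pretreatment | measured by = kinetic FluxOR thallium fluorescence, 10-s 1-Hz baseline, 110-s post-stimulus read | measure = fluorescence change relative to baseline, converted to B score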
SUMO Mot1 rescue = blocks SUMOylation pathway, rescuing yeast Mot1-301 growth; S. cerevisiae Mot1-301 growth rescue, ATP luminescence, 38.5C; percent above DMSO median, 100 means doubled; growth rescue, % at 18.8 µM; 320,000 tested, 1% active;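 active means every valid replicate shows activation above 250% relative to neutral control wells; inactive means the rest, any valid replicate at or below 250%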
AI-2 QS modul = modulators of Vibrio harveyi AI-2 quorum sensing system; Vibrio harveyi JMH597 AI-2 luminescence/OD600 ratio, 9 h; stronger effect = lower value; strain lacks LuxN and CqsS sensors; 0 = neutral-control median; activity change, % at 7.5 µM; 300,000 tested, 0.4% active; in the data active means activity change below about -75%, passing the limit was not always enough;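 further: luminescence divided by OD600 gain over 9 h not by final OD600 alone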
KCC2 mod = KCC2 (human) Cl- transport modulation; KCC2 cells, thallium flux FluoZin-2 fluorescence; Q9H2X9; 190,000 tested, 2.2% active; B-score of Tl+ flux slope (higher = more flux/activation; lower = inhibition) at 10 µM;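 active means thallium flux slope and its plate-corrected score both differing from the plate sample mean at a set confidence after two filtering rounds, in either direction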;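 further: slope of fluorescence scaled to starting intensity during 10 to 20 s after thallium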
hERG protect = shields human hERG channel from block by proarrhythmic agents. Q12809. CHO-hERG, FluxOR thallium flux, dofetilide IC70 present. activation (rescue from dofetilide block), less the hit threshold, % at 10 µM. 310,000 tested, 0.51% active;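 active means activation above the mean of controls blocked by dofetilide plus 5 SD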;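 further: thallium influx through hERG after potassium depolarization seen as dye fluorescence rise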
Hits are given with their value; 0 = inactive; - = not tested or not shown.

SMILES	KCNQ1 block	KCNQ1 pot	SUMO Mot1 rescue	AI-2 QS modul	KCC2 mod	hERG protect
CC(=O)Nc1ccc(S(=O)(=O)Nc2ccc(S(=O)(=O)Nc3nc(C)cc(C)n3)cc2)cc1	0	0	0	0	-	0
CN1CCN(NC(=O)Nc2cccc(F)c2)CC1	8	0	0	0	-	0
O=C(NC(=S)NCC1COc2ccccc2O1)c1ccccc1 (configuration not stated)	0	0	0	0	4.3	0
CCc1nnc(NC(=O)CSc2nc(-c3ccccc3)cc(-c3ccc(F)cc3)c2C#N)s1	0	0	0	0	0	0
O=C(Nc1cccc(NC(=O)c2ccccc2Cl)c1)c1ccc([N+](=O)[O-])o1	0	0	0	-191.5	-	0
O=C(OCC(=O)N1CCN(C(=O)c2ccco2)CC1)c1ccccc1NCCO	0	0	0	0	-	0
CCOc1ccc(Br)cc1C(=O)N/N=C/c1cccc(C)n1	0	0	0	0	-	0
CC(C)(C)SCCNC(=O)/C=C/c1ccc([N+](=O)[O-])cc1	0	0	0	0	0	0
CC1Cc2ccccc2N1C(=O)COC(=O)c1ccc(Cl)c(S(=O)(=O)N2CCOCC2)c1 (configuration not stated)	-	-	0	-	-	-
O=C(Nc1ccc(Oc2ccc(NC(=O)Nc3ccc([N+](=O)[O-])cc3)cc2)cc1)Nc1ccc([N+](=O)[O-])cc1	8	0	0	0	0	0
Cc1ccc(C(C)C)cc1NC(=O)Nc1ccc([N+](=O)[O-])cc1	7	0	0	0	0	0
C=CCn1c(COc2ccc(Cl)cc2)nnc1SCC(=O)N/N=C/c1cccc(O)c1	0	0	0	0	-	0
COc1ccc(NC(=O)c2cccnc2N2CCCCC2)cc1	0	0	-	0	0	0
Oc1[nH]c2c(Cl)cc(Cl)cc2c1N=NC(=S)NCC1CCCO1 (configuration not stated)	0	52	0	0	56	12
COc1ccc(C(=O)N[C@H](C(=O)N2CCN(c3ccccc3F)CC2)C(C)C)cc1	0	0	0	0	0	4.9
CC(Oc1ccc(Cl)cc1Cl)C(=O)Nc1cccnc1 (configuration not stated)	0	0	0	0	0	6.5
O=C(C[C@@H]1C/C=C\C[C@@H](Cc2ccc(F)cc2)C(=O)OCCNC1=O)N[C@H](CO)Cc1ccccc1	-	-	0	-	-	-
Cc1cc(N/N=C/c2cccc(F)c2)nc(NCc2ccccc2)n1	8	0	0	0	0	0
O=C(NC(=S)Nc1ccccc1Br)c1ccco1	0	9	0	0	-	0
COc1ccccc1-n1c(=O)c(C#N)c(-c2ccc([N+](=O)[O-])cc2)c2cc(C(=O)c3cc(F)ccc3O)cnc21	0	0	0	0	0	0
CCN1C(=O)[C@H]2[C@@H](c3ccc(OC)cc3)N3C(=O)CN(CCOC)C(=O)[C@@]3(Cc3ccccc3)[C@H]2C1=O	0	0	0	0	-	0
CCOC(=O)C(NC(=O)c1ccccc1)=C(C)C	0	0	0	0	0	5.4
Cc1ccc(C(=O)NCCC(=O)NCc2cc(=O)n(C)c(=O)n2C)cc1	0	8	0	0	-	0
Cc1cc(C(=O)Nc2ncn(Cc3ccc(F)cc3)n2)ccc1[N+](=O)[O-]	0	0	0	0	0	0
O=C(NN1C(=O)/C(=C\c2cccnc2)SC1=S)C(c1ccccc1)c1ccccc1	0	0	0	0	0	0
SMILES	KCNQ1 block	KCNQ1 pot	SUMO Mot1 rescue	AI-2 QS modul	KCC2 mod	hERG protect
CCCn1c(SC(C(=O)Nc2cc(C)ccc2OC)c2ccccc2)nc2ccccc2c1=O (configuration not stated)	0	0	0	0	13.7	0
CC(C)CNC(=S)NC(=O)c1ccc([N+](=O)[O-])cc1	0	0	0	0	20	0
CC(C)(C)c1ccc2c(c1)N(CC(=O)N1CCCC1)C(=O)CO2	0	0	0	0	-	0
COC(=O)c1cccc(NC(=O)CN2CCc3ccccc3C2)c1	0	0	0	0	-	0
Cc1nc2sc3c(NCc4ccco4)ncnc3c2c2c1COC(C)(C)C2	0	0	0	0	0	0
Cn1ccnc1C(=O)c1ccc(NN)c([N+](=O)[O-])c1	0	0	0	0	0	0
COc1ccc(S(=O)(=O)Nc2c(C)n(C)n(-c3ccccc3)c2=O)cc1C(=O)O	0	0	274	0	-	0
Cc1[nH]n(-c2ccccc2)c(=O)c1N=Nc1ccc(C(N)=O)cc1	0	0	0	0	-	10
